Data on 19 molecules can be found in ChEMBL document CHEMBL3400028, “Evaluation of Aconitum diterpenoid alkaloids as antiproliferative agents” (2015).

What all share (type): functional
For assay [1], the system named is A549. As to the kind of experiment: Antiproliferative activity against human A549 cells by sulforhodamine B assay. The method in brief: (§1)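 Cells in RPMI 1640 (25 mM HEPES, 2 mM L-glutamine, 10% heat-inactivated FBS, antibiotics) at 37 °C, 5% CO2. Seeded at 3–5 × 10³/well with graded concentrations, paclitaxel as assay control, for 72 h. TCA-fixed, stained with 0.04% SRB, dye dissolved in 10 mM Tris, A515 read. GI50 is the concentration halving absorbance versus untreated cells; three or more experiments.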
(The SRB assay estimates cell density from bound dye.)

In assay [2] the test system is DU-145. As to the kind of experiment: Antiproliferative activity against human DU145 cells by sulforhodamine B assay. The method in brief: as §1
Assay [3] relates to KB. As to the kind of experiment: Antiproliferative activity against human KB cells by sulforhodamine B assay. The method, boiled down:
as §1

A short description of assay [4]: Antiproliferative activity against multidrug-resistant P-gp expressing human KBVIN cells by sulforhodamine B assay. The method in brief:
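Vincristine-resistant KB subline kept in 100 nM vincristine, then grown 7–10 days without it before testing. RPMI 1640 with 10% FBS, 37 °C, 5% CO2. 3–5 × 10³ cells/well exposed 72 h to a concentration series, paclitaxel as assay control. SRB staining after TCA fixation, A515 read. GI50 is the 50% absorbance reduction versus untreated cells; three or more experiments.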

A short description of assay [5]: Selectivity ratio of GI50 for human KB cells to GI50 for multidrug-resistant P-gp expressing human KBVIN cells. The method in brief:
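Ratio of GI50 in parental KB to GI50 in P-gp-overexpressing KB-VIN. […] KB-VIN cells were grown 7–10 days without vincristine before the assay.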

For orientation: GI50 means the concentration that inhibits growth by half. Lower therefore signals more potent growth inhibition. Turning to `C=C1[C@H]2C[C@H]3C4N5C[C@]6(C)CCC[C@]47[C@H]([C@H]2OC(=O)/C=C/c2ccccc2)C3(C[C@]5(O)[C@H]67)[C@@H]1O`, the GI50 was found to be 8.4 µM in assay [1], 6.5 µM in assay [2], 7 µM in assay [3] and 6.4 µM in assay [4]. In assay [5], the RatioGI50 was found to be 1.1.

`C=C1[C@H]2C[C@@H]3C4N5C[C@]6(C)CCC[C@@]47[C@@H]6[C@@H]5C[C@]3([C@@H]1O)[C@H]7[C@H]2OC(=O)c1ccc(C(F)(F)F)cc1`: the GI50 in assay [1], in assay [2], in assay [3] and in assay [4] was 10 µM throughout. Also, in assay [5], the RatioGI50 is 10.

Turning to `C=C1[C@H]2C[C@@H]3C4N5C[C@]6(C)CCC[C@@]47[C@@H]6[C@@H]5C[C@]3([C@@H]1O)[C@H]7[C@H]2OC(=O)c1ccc(OC(F)(F)F)cc1`, the GI50 in assay [1], in assay [2], in assay [3] and in assay [4] was 10 µM each time. Besides, the RatioGI50 in assay [5] came to 10.

As for `C=C1[C@H]2C[C@@H]3C4N5C[C@]6(C)CCC[C@@]47[C@@H]6[C@@H]5C[C@]3([C@@H]1O)[C@H]7[C@H]2OC(=O)c1cccnc1`, the GI50 in assay [1], in assay [2], in assay [3] and in assay [4] was above 20 µM in each case. In addition, in assay [5], the RatioGI50 is reported as above 20.

Consider `C=C1[C@H]2C[C@@H]3C4N5C[C@]6(C)CCC[C@@]47[C@@H]6[C@@H]5C[C@]3([C@@H]1O)[C@H]7[C@H]2OC(=O)c1ccc(F)cc1`, for which the 50% growth inhibitory concentration (GI50) in assay [1], in assay [2], in assay [3] and in assay [4] was above 20 µM throughout. Further, the RatioGI50 in assay [5] is recorded as above 20.

Regarding `C=C1[C@H]2C[C@@H]3C4N5C[C@]6(C)CCC[C@@]47[C@@H]6[C@@H]5C[C@]3([C@@H]1OC(=O)c1ccc(F)cc1)[C@H]7[C@H]2O`, the 50% growth inhibitory concentration (GI50) in assay [1], in assay [2], in assay [3] and in assay [4] was above 20 µM in each case. Moreover, the RatioGI50 in assay [5] is given as above 20.

`C=C1[C@H]2C[C@@H]3C4N5C[C@]6(C)CCC[C@@]47[C@@H]6[C@@H]5C[C@]3([C@@H]1OC(=O)c1ccc(F)cc1)[C@H]7[C@H]2OC(=O)c1ccc(F)cc1`: the GI50 in assay [1] worked out at 8.1 µM; in assay [2], 6.8 µM; in assay [3], 5.2 µM; in assay [4] it was 7.1 µM. The RatioGI50 in assay [5] is listed as 0.73.

For `C=C1[C@H]2C[C@@H]3C4N5C[C@]6(C)CCC[C@@]47[C@@H]6[C@@H]5C[C@]3([C@@H]1OC(=O)/C=C/c1cccc(C(F)(F)F)c1)[C@H]7[C@H]2OC(=O)/C=C/c1cccc(C(F)(F)F)c1`, the GI50 was determined as 5.5 µM in assay [1], 6.2 µM in assay [2], 4.1 µM in assay [3] and 3.1 µM in assay [4]. For the same molecule, the RatioGI50 in assay [5] was found to be 1.3.

For the molecule `C=C1[C@H]2C[C@@H]3C4N5C[C@]6(C)CCC[C@@]47[C@@H]6[C@@]5(O)C[C@]3([C@@H]1OC(=O)/C=C/c1ccccc1)[C@H]7[C@H]2O`, the concentration for 50% growth inhibition (GI50) in assay [1], in assay [2], in assay [3] and in assay [4] was above 20 µM throughout. The RatioGI50 in assay [5] was above 20.

As to `C=C1[C@H]2C[C@@H]3C4N(C(=O)/C=C/c5ccccc5)C[C@]5(C)CCC[C@@]46[C@@H]5C(=O)C[C@]3([C@@H]1O)[C@H]6[C@H]2O` (stereo not given in full), the GI50 in assay [1], in assay [2], in assay [3] and in assay [4] was above 20 µM in each case. Further, the RatioGI50 in assay [5] is above 20.

For the molecule `C=C1[C@H]2C[C@@H]3C4N5C[C@]6(C)CCC[C@@]47[C@@H]6[C@@]5(O)C[C@]3([C@@H]1O)[C@H]7[C@H]2OC(=O)C(C)(C)C`, the GI50 in assay [1], in assay [2], in assay [3] and in assay [4] was above 20 µM in each case. Also, in assay [5], the RatioGI50 is above 20.

Regarding `C=C1[C@H]2C[C@@H]3C4N5C[C@]6(C)CCC[C@@]47[C@@H]6[C@@]5(O)C[C@]3([C@@H]1O)[C@H]7[C@H]2OC(=O)c1cccnc1`, the 50% growth inhibitory concentration (GI50) in assay [1], in assay [2], in assay [3] and in assay [4] was above 20 µM throughout. The RatioGI50 in assay [5] is reported as above 20.

With `C=C1[C@H]2C[C@@H]3C4N5C[C@]6(C)CCC[C@@]47[C@@H]6[C@@]5(O)C[C@]3([C@@H]1OC(=O)c1cccnc1)[C@H]7[C@H]2O`, the GI50 in assay [1], in assay [2], in assay [3] and in assay [4] was above 20 µM throughout. Also, in assay [5], the RatioGI50 is above 20.

Regarding `C=C1[C@H]2C[C@@H]3C4N5C[C@]6(C)CCC[C@@]47[C@@H]6[C@@]5(O)C[C@]3([C@@H]1OC(=O)c1cccnc1)[C@H]7[C@H]2OC(=O)c1cccnc1`, the concentration for 50% growth inhibition (GI50) in assay [1], in assay [2], in assay [3] and in assay [4] was above 20 µM throughout. The RatioGI50 in assay [5] is given as above 20.

With `C=C1[C@H]2C[C@@H]3C4N5C[C@]6(C)CCC[C@@]47[C@@H]6[C@@]5(O)C[C@]3([C@@H]1OC(=O)CC)[C@H]7[C@H]2O`, the GI50 in assay [1], in assay [2], in assay [3] and in assay [4] was above 20 µM in each case. The RatioGI50 in assay [5] is on record as above 20.

In the case of `C=C1[C@H]2C[C@@H]3C4N5C[C@]6(C)CCC[C@@]47[C@@H]6[C@@]5(O)C[C@]3([C@@H]1OC(=O)CC)[C@H]7[C@H]2OC(=O)CC`, the concentration for 50% growth inhibition (GI50) in assay [1], in assay [2], in assay [3] and in assay [4] was above 20 µM in each case. In assay [5], the RatioGI50 is above 20.

For `C=C1[C@H]2C[C@@H]3C4N5C[C@]6(C)CCC[C@@]47[C@@H]6[C@@]5(O)C[C@]3([C@@H]1O)[C@H]7[C@H]2OC(c1ccccc1)(c1ccccc1)c1ccccc1`, the 50% growth inhibitory concentration (GI50) in assay [1] amounted to 6.4 µM; in assay [2], 6 µM; in assay [3], 6.6 µM; in assay [4] it was 5.2 µM. In assay [5], the RatioGI50 is given as 1.3.

Take `CC1[C@H]2C[C@@H]3C4N5C[C@]6(C)CCC[C@@]47[C@@H]6[C@@]5(O)C[C@]3([C@@H]1O)[C@H]7[C@H]2O` (stereo not given in full): the 50% growth inhibitory concentration (GI50) in assay [1], in assay [2], in assay [3] and in assay [4] was above 20 µM throughout. For the same molecule, in assay [5], the RatioGI50 is above 20.

For the molecule `C=C1[C@H]2C[C@H]3C4N(Cc5ccccc5)C[C@]5(C)CCC[C@]46[C@H]([C@H]2O)C3(CC(=O)[C@H]56)[C@@H]1O` (stereo not given in full), the GI50 in assay [1], in assay [2], in assay [3] and in assay [4] was above 20 µM each time. Moreover, the RatioGI50 in assay [5] was above 20.
